# Only some compounds are listed: those with a hit (about 1.6% of all), similar ones and a draw of the others.
# NOD2 RIPK2 PPI – NOD2-RIPK2 binding disruptors in cells, primary screen, fluorescence, CHO cells, BLA complementation; CCF4 ratio; inhibition, % at 4.98 µM; 360,000 tested, 0.38% active; AID 624267, 2012; in the data active = inhibition above about 21%
# Hep lipid drop – inhibitors of hepatocyte lipid droplet formation, primary screen, imaging, high-throughput imaging, BODIPY stain; AML12 mouse hepatocytes, oleate lipid droplets; inhibition, % at 6.5 µM; 240,000 tested, 0.4% active;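 active = lipid droplet intensity inhibited by at least 50%, with more than 500 cells counted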
#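 Material – mouse AML12 hepatocyte cell line, fixed after treatment · Compound dosing – one dose, 6.5 µM compound · Times – compound with oleate, overnight · Measured by – Image-based BODIPY and DAPI two-channel analysis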
# TLR9-MyD88 inh – inhibitors of TLR9-MyD88 association in cells, primary screen, cell-based, CHO, BLA complementation, fluorescence. Toll-like receptor 9 (Homo sapiens) + Myeloid differentiation primary response protein …. CCF4 FRET ratio. inhibition, % at 4.98 µM. 340,000 tested, 0.21% active;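 active = inhibition above the mean over all tested compounds plus 3 SD, cut at about 21% in these data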
# SR-BI DiI-HDL act – activators of SR-BI mediated DiI-HDL uptake, primary screen, ldlA[mSR-BI] CHO cells, DiI fluorescence; AID 504775, 2011; 320,000 tested, 0.096% active; 3 h; 100 = double the neutral-control signal; activation, % at 12.5 µM;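 active = mean replicate activation of at least 60% and every replicate at or above 60%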
#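 Material – SR-BI-overexpressing, LDLR-lacking CHO cells · Medium – BSA-supplemented, HEPES-buffered Ham's F12, pH 7.4 · Doses – single concentration · Times – compound with DiI-HDL co-incubation, 3 h at 37 °C · Measured by – bottom-read fluorescence, 550/595 nm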
# SR-BI HDL uptake – inhibitors of SR-BI mediated HDL lipid uptake, primary screen, ldlA[mSR-BI] cells, fluorescence, single point. 320,000 tested, 0.96% active. inhibition, % at 12.5 µM. Scavenger receptor class B member 1 (Mus musculus), Q61009. ldlA[mSR-BI] CHO cells, DiI-HDL uptake fluorescence, 3 h;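 active = mean replicate inhibition of at least 70% and a set share of replicates each scoring 70 or more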
# Target sequence (Q61009 whole entry, looked up): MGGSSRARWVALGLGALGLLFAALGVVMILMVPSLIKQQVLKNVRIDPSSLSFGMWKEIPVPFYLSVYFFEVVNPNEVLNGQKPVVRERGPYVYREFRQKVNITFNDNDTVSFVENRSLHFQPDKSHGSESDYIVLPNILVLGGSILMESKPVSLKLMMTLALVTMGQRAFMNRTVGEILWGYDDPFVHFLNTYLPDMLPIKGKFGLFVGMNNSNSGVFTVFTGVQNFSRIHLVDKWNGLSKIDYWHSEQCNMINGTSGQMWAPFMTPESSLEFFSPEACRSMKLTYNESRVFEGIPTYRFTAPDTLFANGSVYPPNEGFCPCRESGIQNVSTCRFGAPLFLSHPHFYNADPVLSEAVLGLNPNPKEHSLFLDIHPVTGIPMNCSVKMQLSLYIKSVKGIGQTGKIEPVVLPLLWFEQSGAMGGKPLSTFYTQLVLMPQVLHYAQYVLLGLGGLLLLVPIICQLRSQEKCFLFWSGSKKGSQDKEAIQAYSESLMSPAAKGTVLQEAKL
# TLR4 MyD88 comp – inhibitors of TLR4-MyD88 association in cells, primary screen, cell-based, HeLa CL3-4, BLA complementation, FRET ratio | HeLa CL3-4 TLR4/MyD88 BLA complementation | inhibition, % at 8.4 µM | 200,000 tested, 0.18% active; in the data active = inhibition above about 25%
# Numbers stand for hits; – = inactive; ? = inconclusive; · = no result shown.
SMILES,NOD2 RIPK2 PPI,Hep lipid drop,TLR9-MyD88 inh,SR-BI DiI-HDL act,SR-BI HDL uptake,TLR4 MyD88 comp
COc1cccc(CNC(=O)CN2C(=O)COc3ccc(S(=O)(=O)N4CCC(C)CC4)cc32)c1,–,–,–,·,–,·
O=C(Nc1cccc(Cl)c1)c1ccc(OC(=S)N2CCOCC2)cc1,–,–,–,–,–,–
CCCOc1ccccc1C(=O)N(Cc1ccco1)C1CCS(=O)(=O)C1 (stereo unspecified),–,·,–,–,–,–
COc1ccc(OC)c(NC(=O)/C=C/c2ccccc2[N+](=O)[O-])c1,–,–,–,–,86.0,–
CC1CCN(S(=O)(=O)c2ccc3c(c2)oc(=O)n3CC(=O)N2c3ccccc3CC2C)CC1 (stereo unspecified),–,·,–,–,72.8,–
Cc1ccc(S(=O)(=O)N(C)c2ccc(OCC(=O)NCC3(N(C)C)CCCCC3)cc2)cc1,–,·,–,–,83.2,·
Cc1ccc2[nH]c(C(=O)N/N=C/c3ccccc3O)c(C)c2c1,–,–,–,–,132.1,·
COc1ccc(C=NN=C2c3ccccc3-c3ccccc32)cc1OC,–,·,–,–,79.4,·
CCOc1cccc(/C=N/NC(=O)c2cc(-c3cccn3C)n[nH]2)c1O,–,–,–,–,104,–
CCC(Oc1ccccc1OC)C(=O)N1CC(=O)Nc2ccccc21 (stereo unspecified),–,–,–,·,·,·
CC(=O)Nc1cccc(/C(C)=N/NC(=S)NC(C)C)c1,–,–,–,–,–,–
COc1ccc(C(C(=O)NCc2ccccc2)n2c(-c3ccncc3)nc3ccccc32)cc1 (stereo unspecified),–,·,·,·,·,·
Cc1cccc(/C=N\NC(=O)c2ccc(Cl)cc2)c1O,–,–,–,–,141,–
CCn1nc(C)c(C2C(C#N)=C(N)OC3=C2C(=O)CC(C)(C)C3)c1C (stereo unspecified),–,–,–,–,–,–
O=C(Cc1cccs1)N1CCN(S(=O)(=O)c2ccc(Br)cc2)CC1,–,–,–,195.0,–,–
Cc1cc(C)nc(Oc2ccc(Br)cc2)n1,–,–,–,·,·,·
COc1ccc(-n2nc3c(c2NC(=O)c2ccc(S(=O)(=O)N4CCOCC4)cc2)CS(=O)C3)cc1 (stereo unspecified),–,–,–,68.3,–,–
COc1cc2ccccc2cc1C(=O)Nc1ccccc1N1CCN(S(C)(=O)=O)CC1,–,–,–,–,89,–
Cc1noc(C)c1-c1nnc(-c2ccc(C(F)(F)F)cc2)o1,–,–,–,–,–,·
Nc1ccc(Oc2ccc3nc(-c4ccccc4)c(-c4ccc([N+](=O)[O-])cc4)nc3c2)cc1,–,·,–,–,76,–
Cc1cc(N2CCCC2)ccc1NC(=O)COc1ccccc1,–,·,–,–,71.8,·
COc1ccncc1-c1ccccc1C1=CC(=O)CC(C)(C)C1=O,–,·,–,·,·,·
O=C(CCl)Nc1cccc(Oc2ccccc2)c1,–,–,–,–,–,–
NC(=O)CSc1ccc(-c2ccc(F)cc2)nn1,–,–,–,–,–,–
CCC(C)[C@@H](CN(N=O)[C@@H](Cc1ccccc1)CN(C)N=O)N(CCc1ccccc1)N=O (stereo partly specified),–,–,–,67.6,–,–
SMILES,NOD2 RIPK2 PPI,Hep lipid drop,TLR9-MyD88 inh,SR-BI DiI-HDL act,SR-BI HDL uptake,TLR4 MyD88 comp
COc1ccc(Cl)cc1C(=O)Nc1ccc(NC(=O)c2ccco2)cc1,–,–,–,–,82,–
COc1ccc(/C=C/C(=O)Nc2cccc(S(=O)(=O)NC3=NCCCCC3)c2)cc1,–,–,–,·,·,·
O=C(Nc1ccccc1)Nc1nc(-c2ccccc2)cs1,–,–,–,?,–,·
Cc1ccc(S(=O)(=O)N(C)Cc2ccc(C(=O)NN=C(CC(C)C)CC(C)C)cc2)cc1,–,–,–,–,–,–
Cc1cc(/C=C2/SC(=S)N(c3cccc(C(F)(F)F)c3)C2=O)c(C)n1-c1cccnc1,–,·,–,–,75.9,–
Cc1ccc(OCCOCCN(C)C)c(Cl)c1,–,–,–,64,–,–
O=C(NCCN1C(=O)CCC1=O)c1ccncc1,–,·,–,–,–,–
CCS(=O)c1ccccc1C(=O)OCC(=O)N1CCC(c2ccccc2)=N1 (stereo unspecified),–,·,–,–,–,·
O=C(N/N=C/c1cccc(O)c1)c1ccc2c(c1)OCCO2,–,–,–,–,–,·
CCn1cc(CN2CCc3c([nH]c4ccccc34)C2c2ccc(F)c(OC)c2)c(C)n1 (stereo unspecified),–,–,–,–,–,–
O=[N+]([O-])c1cc2c(cc1/C=N\NS(=O)(=O)c1ccccc1)OCO2,–,–,–,–,–,–
O=C(COC(=O)C1CC2C=CC1C2)NCCc1ccccc1 (stereo unspecified),–,–,–,240.1,–,–
COc1cccc(C(=O)Nc2ccc3nc(N4CCOCC4)cc(C)c3c2)c1,–,–,–,–,79,–
O=C(N/N=C/c1cn(-c2cccs2)nc1-c1ccccc1)c1ccccc1O,–,–,–,–,85.9,–
CC1(C)C(=O)OC(c2c(F)c(F)c(F)c(F)c2F)C2(CCCCC2)C1=O (stereo unspecified),–,–,–,–,77,–
O=C(CN1N=C(c2ccccc2)CCC1=O)NCc1ccco1,·,–,·,·,·,–
O=C(CSc1cn(CCNC(=O)c2cccs2)c2ccccc12)NC1CCCCC1,–,–,–,–,–,–
CCC1=NN(C(=O)c2cccnc2)C(O)(C(F)(F)F)C1 (stereo unspecified),–,–,–,–,–,–
Cc1cc(=O)[nH]c(SCC(=O)Nc2c(C)n(C)n(-c3ccccc3)c2=O)n1,–,·,–,–,–,·
COc1cc(-c2nnc(-c3cccs3)o2)cc(OC)c1OC,–,–,–,–,–,–
CCOc1cc(C=NN2CCCCCC2)ccc1O,–,·,–,–,–,·
CCOc1ccc(NC(=O)NNC(=O)c2cc3ccccc3cc2O)cc1,–,–,–,–,81,·
CC/C(=N\NC(=O)c1ccc(CN(C)S(=O)(=O)c2ccc(C)cc2)cc1)c1ccc(OC(F)F)cc1,–,–,–,–,79.8,–
O=C(NCc1ccc(Cl)cc1)C(=O)N/N=C/c1ccc(Br)cc1,–,–,–,–,–,–
CCOc1ccc(-c2c(C(=O)N/N=C/c3ccccc3)nnn2-c2nonc2N)cc1,–,–,–,–,74,·
O=C(N/N=C/c1cc([N+](=O)[O-])ccc1O)c1cccc2cc[nH]c12,–,–,–,–,144,·

# Source: PubChem BioAssay
